Results as given in PubChem BioAssay AID588487 (The Scripps Research Institute Molecular Screening Center, 2011).
Activity calls are given as the source filed them.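 The calls were made as follows: active = inhibition of at least 50% against any of four protein arginine deiminase enzymes; inactive = the rest.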

What was measured:
Assay in all cases: PAD isozyme probe labeling blockade – biochemical, fluorescence, gel-based ABPP, HTS hits, orthogonal assay for PAD4 inhibitor project, late-stage follow-up (AID 588487)
[1] = biological target: Protein-arginine deiminase type-2 (Homo sapiens) (UniProt Q9Y2J8); conditions: recombinant PAD1-4, gel-based ABPP, RFA probe fluorescence; PAD2; at 10 µM; stronger effect = higher value
Chain of Protein-arginine deiminase type-2 (Homo sapiens) (Q9Y2J8 whole entry, looked up): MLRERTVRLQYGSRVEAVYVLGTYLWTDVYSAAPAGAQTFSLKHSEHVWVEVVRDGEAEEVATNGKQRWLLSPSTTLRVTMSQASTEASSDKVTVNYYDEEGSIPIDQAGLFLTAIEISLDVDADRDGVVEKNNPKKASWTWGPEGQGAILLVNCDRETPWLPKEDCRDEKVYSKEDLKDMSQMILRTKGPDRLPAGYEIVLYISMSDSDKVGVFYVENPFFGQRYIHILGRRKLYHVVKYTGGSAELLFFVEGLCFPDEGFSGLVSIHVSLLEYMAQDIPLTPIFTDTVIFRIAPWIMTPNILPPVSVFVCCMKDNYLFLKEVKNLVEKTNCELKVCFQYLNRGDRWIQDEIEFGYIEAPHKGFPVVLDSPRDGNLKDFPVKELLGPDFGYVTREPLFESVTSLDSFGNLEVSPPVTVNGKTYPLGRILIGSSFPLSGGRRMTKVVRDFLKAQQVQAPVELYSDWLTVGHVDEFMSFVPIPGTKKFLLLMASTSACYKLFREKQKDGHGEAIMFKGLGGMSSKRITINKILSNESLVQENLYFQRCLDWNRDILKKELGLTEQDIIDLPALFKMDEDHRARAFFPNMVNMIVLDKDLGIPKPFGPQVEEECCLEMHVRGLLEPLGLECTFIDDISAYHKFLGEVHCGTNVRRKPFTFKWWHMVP
How it was run: (§1)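 Assay system: recombinant PAD1, PAD2, PAD3 or PAD4 / Probe or stimulus: RFA fluorescent probe at 1 µM / Doses: single compound dose of 10 µM, DMSO vehicle / Timing: 15 min compound pre-incubation plus 30 min probe step, 37 °C / Technique: in-gel fluorescence scan of probe-labeled PAD band after SDS-PAGE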

[2] = biological target: Protein-arginine deiminase type-4 (Homo sapiens) (UniProt Q9UM07); conditions: recombinant PAD1-4, gel-based ABPP, RFA probe fluorescence; PAD4; at 10 µM; stronger effect = higher value
Chain of Protein-arginine deiminase type-4 (Homo sapiens) (Q9UM07 whole entry, looked up): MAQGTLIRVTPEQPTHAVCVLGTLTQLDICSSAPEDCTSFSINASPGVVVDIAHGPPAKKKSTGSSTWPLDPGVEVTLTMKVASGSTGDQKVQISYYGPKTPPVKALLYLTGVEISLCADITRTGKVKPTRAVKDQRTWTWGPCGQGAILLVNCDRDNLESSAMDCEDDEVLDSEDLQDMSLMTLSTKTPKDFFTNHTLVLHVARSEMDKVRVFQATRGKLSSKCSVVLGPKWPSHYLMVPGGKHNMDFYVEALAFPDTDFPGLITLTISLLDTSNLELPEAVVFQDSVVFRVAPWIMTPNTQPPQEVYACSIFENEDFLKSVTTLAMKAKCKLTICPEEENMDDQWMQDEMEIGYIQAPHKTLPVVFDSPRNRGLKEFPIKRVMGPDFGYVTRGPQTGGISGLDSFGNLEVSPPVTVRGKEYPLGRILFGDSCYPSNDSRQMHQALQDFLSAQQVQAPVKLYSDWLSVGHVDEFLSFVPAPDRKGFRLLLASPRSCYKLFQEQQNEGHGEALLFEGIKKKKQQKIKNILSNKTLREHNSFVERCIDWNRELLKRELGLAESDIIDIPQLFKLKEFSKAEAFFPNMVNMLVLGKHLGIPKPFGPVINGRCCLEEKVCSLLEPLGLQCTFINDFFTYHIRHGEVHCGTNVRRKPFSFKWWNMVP
How it was run: as §1

[3] = biological target: Protein-arginine deiminase type-3 (Homo sapiens) (UniProt Q9ULW8); conditions: recombinant PAD1-4, gel-based ABPP, RFA probe fluorescence; PAD3; at 10 µM; stronger effect = higher value
Chain of Protein-arginine deiminase type-3 (Homo sapiens) (Q9ULW8 whole entry, looked up): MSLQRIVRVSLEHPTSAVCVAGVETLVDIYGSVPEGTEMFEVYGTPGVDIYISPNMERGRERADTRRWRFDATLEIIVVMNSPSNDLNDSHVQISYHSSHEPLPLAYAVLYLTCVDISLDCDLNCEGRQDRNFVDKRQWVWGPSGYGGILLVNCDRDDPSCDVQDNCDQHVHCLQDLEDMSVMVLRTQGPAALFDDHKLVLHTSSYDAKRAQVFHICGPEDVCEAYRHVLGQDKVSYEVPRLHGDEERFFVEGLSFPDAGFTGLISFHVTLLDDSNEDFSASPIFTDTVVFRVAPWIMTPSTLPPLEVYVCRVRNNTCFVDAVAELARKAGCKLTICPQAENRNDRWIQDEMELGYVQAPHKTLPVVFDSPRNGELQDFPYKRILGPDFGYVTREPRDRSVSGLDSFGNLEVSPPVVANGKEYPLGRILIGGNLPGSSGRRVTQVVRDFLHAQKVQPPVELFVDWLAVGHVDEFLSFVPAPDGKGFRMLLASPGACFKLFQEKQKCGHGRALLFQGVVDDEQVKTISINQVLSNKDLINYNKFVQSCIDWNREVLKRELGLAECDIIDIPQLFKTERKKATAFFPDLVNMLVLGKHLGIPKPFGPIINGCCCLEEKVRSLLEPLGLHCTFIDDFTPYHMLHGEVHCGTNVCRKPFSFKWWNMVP
How it was run: as §1

[4] = biological target: Protein-arginine deiminase type-1 (Homo sapiens) (UniProt Q9ULC6); conditions: recombinant PAD1-4, gel-based ABPP, RFA probe fluorescence; PAD1; at 10 µM; stronger effect = higher value
Chain of Protein-arginine deiminase type-1 (Homo sapiens) (Q9ULC6 whole entry, looked up): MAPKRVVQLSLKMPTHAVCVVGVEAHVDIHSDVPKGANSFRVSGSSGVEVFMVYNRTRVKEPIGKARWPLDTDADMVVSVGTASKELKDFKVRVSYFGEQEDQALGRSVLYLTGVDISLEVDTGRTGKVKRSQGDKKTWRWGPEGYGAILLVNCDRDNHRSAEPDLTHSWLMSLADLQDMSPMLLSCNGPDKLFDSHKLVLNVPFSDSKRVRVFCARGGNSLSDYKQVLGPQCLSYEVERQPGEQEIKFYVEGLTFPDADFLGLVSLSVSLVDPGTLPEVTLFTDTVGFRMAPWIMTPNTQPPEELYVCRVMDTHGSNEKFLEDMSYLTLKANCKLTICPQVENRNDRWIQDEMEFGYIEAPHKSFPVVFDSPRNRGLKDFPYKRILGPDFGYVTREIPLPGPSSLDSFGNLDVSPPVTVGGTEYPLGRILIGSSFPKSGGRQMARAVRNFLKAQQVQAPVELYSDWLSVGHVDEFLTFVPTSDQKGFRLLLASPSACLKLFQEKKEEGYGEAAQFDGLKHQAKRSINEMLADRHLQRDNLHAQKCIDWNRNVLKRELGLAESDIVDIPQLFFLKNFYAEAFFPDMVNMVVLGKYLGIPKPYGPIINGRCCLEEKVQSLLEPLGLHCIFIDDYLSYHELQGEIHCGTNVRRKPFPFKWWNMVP
How it was run: as §1

Row | SMILES | inhibition [1] | inhibition [2] | inhibition [3] | inhibition [4]
1 | Cc1nonc1OC(C)CNc1ccc([N+](=O)[O-])cc1 (configuration not stated) | 38% (inactive) | 22% (inactive) | 38% (inactive) | 46% (inactive)
2 | COc1cccc(NC(=O)CN(C)C(=O)C23CC4CC(CC(Cl)(C4)C2)C3)c1 | 17% (inactive) | 60% | 13% (inactive) | 13% (inactive)
3 | Cc1oc2c(C)c(O)ccc2c(=O)c1-c1ccc2ccccc2n1 | 50% | 1% (inactive) | 42% (inactive) | -33% (inactive)
4 | O=c1cc(-c2ccc(Cl)c(Cl)c2)[nH][nH]1 | 51% | 42% (inactive) | 41% (inactive) | 27% (inactive)
5 | Cn1c(SCC(=O)Nc2ccc(Br)cn2)nnc1C1CC1 | 19% (inactive) | 15% (inactive) | -19% (inactive) | 17% (inactive)
6 | Cn1c(SCC(=O)N/N=C/C=C/c2ccco2)nc2ccccc21 | 41% (inactive) | 38% (inactive) | -13% (inactive) | 14% (inactive)
7 | O=C(O)CCC(=O)c1ccc(-c2ccccc2)cc1 | -45% (inactive) | -51% (inactive) | 24% (inactive) | 16% (inactive)
8 | Cc1cc2ncn(-c3ncccc3[N+](=O)[O-])c2cc1C | 25% (inactive) | 29% (inactive) | -25% (inactive) | 46% (inactive)
9 | CN(C)CCN(Cc1ccccc1)c1ccccn1 | 46% (inactive) | 65% | -7% (inactive) | 13% (inactive)
10 | c1ccc(CCn2c3ccccc3c3nnc(SCc4ccc5nonc5c4)nc32)cc1 | 14% (inactive) | 31% (inactive) | 21% (inactive) | 18% (inactive)
11 | CCOc1c(Br)cc(/C=C2\C(=O)N(CCC#N)N=C2C)cc1OC | 25% (inactive) | 52% | 15% (inactive) | 45% (inactive)
12 | O=c1cc(-c2ccc(Br)cc2)[nH][nH]1 | -6% (inactive) | 51% | 20% (inactive) | 6% (inactive)
13 | O=c1cc(-c2cccc([N+](=O)[O-])c2)[nH][nH]1 | 18% (inactive) | 29% (inactive) | 5% (inactive) | 24% (inactive)
14 | O=C1CC(c2cccnc2)=NN1c1ccccc1 | 34% (inactive) | 4% (inactive) | 34% (inactive) | 37% (inactive)
15 | COc1cccc(/C=C2/CN(C)CC3=C2OC(N)=C(C#N)C3c2cccc(OC)c2)c1 (configuration not stated) | 92% | -5% (inactive) | 48% (inactive) | -47% (inactive)
16 | CCOC(=O)N1CCC(c2cc(=O)n(-c3ccccc3)[nH]2)CC1 | 14% (inactive) | 30% (inactive) | 32% (inactive) | 43% (inactive)
17 | Cc1cc(C)cc(NC(=S)/C(=C(\[O-])c2ccc(Cl)s2)[n+]2cccc(C)c2)c1 | 50% | -8% (inactive) | 28% (inactive) | -1% (inactive)
18 | O=c1cc(-c2ccc(Cl)cc2)[nH][nH]1 | 62% | 41% (inactive) | -44% (inactive) | 33% (inactive)
19 | Cc1nn(-c2cccc(Cl)c2)c2c1C(c1cccnc1)C(C#N)=C(N)O2 (configuration not stated) | 28% (inactive) | 53% | -34% (inactive) | 74%
20 | Cc1cc(N(C)NC(=S)Nc2ccccc2)nc(C)n1 | 58% | 5% (inactive) | 38% (inactive) | 32% (inactive)
21 | COc1cccc(C2=CC(c3ccc(OC)c(OC)c3)NC(=S)N2)c1 (configuration not stated) | 14% (inactive) | -9% (inactive) | -3% (inactive) | -9% (inactive)
22 | COc1ccc(C2=CC(c3ccc(OC)c(OC)c3)NC(=S)N2)cc1 (configuration not stated) | -9% (inactive) | -50% (inactive) | 36% (inactive) | 37% (inactive)

Row | SMILES | inhibition [1] | inhibition [2] | inhibition [3] | inhibition [4]
23 | COc1ccc(-c2cc(=O)n(CCC#N)[nH]2)cc1 | 17% (inactive) | 32% (inactive) | 35% (inactive) | 17% (inactive)
24 | COc1cccc2cc(C(=O)NC3CC(C)(C)NC(C)(C)C3)c(=O)oc12 | 7% (inactive) | 31% (inactive) | 66% | 15% (inactive)
25 | COCc1cc(C)nc(SCC(=O)Nc2ccc3c(c2)n(C)c(=O)n3C)c1C#N | 31% (inactive) | 38% (inactive) | -43% (inactive) | 15% (inactive)
26 | O=C(CN1CCCCCC1)Nc1ccc(Br)cc1Br | -16% (inactive) | -53% (inactive) | 31% (inactive) | 41% (inactive)
27 | COc1ccc(/C=C2/C(=O)N(c3ccccc3)N=C2C)cc1 | 47% (inactive) | 35% (inactive) | 35% (inactive) | 20% (inactive)
28 | O=C(COc1ccccc1F)N1CCN(S(=O)(=O)/C=C/c2ccccc2)CC1 | 25% (inactive) | 42% (inactive) | 3% (inactive) | -10% (inactive)
29 | COc1ccc(CCNC(=O)COC(=O)c2ccc(C)s2)cc1 | 40% (inactive) | 72% | -38% (inactive) | -2% (inactive)
30 | Cc1ccc(C2=NN=C(NC(=O)CSc3nncn3C)SC2)cc1 | 1% (inactive) | 26% (inactive) | 32% (inactive) | 16% (inactive)
31 | CCNC(=S)NNC(=O)c1csc(C)c1 | -19% (inactive) | 25% (inactive) | 14% (inactive) | 2% (inactive)
32 | CC(=O)C1=C(c2ccccc2)N(C(C)=O)n2c(C)nnc2S1 | 25% (inactive) | 9% (inactive) | 32% (inactive) | 42% (inactive)
33 | S=C(NCc1ccco1)Nc1cccc(Cl)c1 | 25% (inactive) | 1% (inactive) | 43% (inactive) | 46% (inactive)
34 | Cc1cc(C)c(C#N)c(Sc2ccccc2N)n1 | 38% (inactive) | 6% (inactive) | 5% (inactive) | 36% (inactive)
35 | CS(=O)(=O)c1ccc(N)c(SSc2cc(S(C)(=O)=O)ccc2N)c1 | 14% (inactive) | -7% (inactive) | 35% (inactive) | 27% (inactive)
36 | Cc1c(C(=O)N2CCCCC2)c(S(=O)(=O)N2CCN(c3ccc(Cl)cc3)CC2)c(C)n1C | 6% (inactive) | 67% | 26% (inactive) | -25% (inactive)
37 | COc1ccc(S(=O)(=O)Nc2ccccc2C)cc1 | 57% | 57% | -13% (inactive) | 23% (inactive)
38 | CC(NC(=O)Nc1ccc(O)cc1)(C(F)(F)F)C(F)(F)F | 31% (inactive) | 60% | -29% (inactive) | 29% (inactive)
39 | O=C(NC1CCCCC1)C(c1cccs1)N(CCCN1CCOCC1)C(=O)c1ccc(-c2ccccc2)[nH]1 (configuration not stated) | -27% (inactive) | 59% | 15% (inactive) | -42% (inactive)
40 | CCN(CC)c1cccc(OC2=NS(=O)(=O)c3ccccc32)c1 | 50% | 17% (inactive) | 32% (inactive) | 60%
41 | O=c1cc(-c2ccc(F)cc2)[nH][nH]1 | 28% (inactive) | 37% (inactive) | 1% (inactive) | 33% (inactive)
42 | COC(=O)c1cc(C)nc(Sc2ccccc2N)n1 | 8% (inactive) | -61% (inactive) | 60% | 23% (inactive)
43 | O=C(O)CCC(=O)Nc1ccc(SSc2ccc(NC(=O)CCC(=O)O)cc2)cc1 | 40% (inactive) | 45% (inactive) | 34% (inactive) | 35% (inactive)
